Active and inactive are the calls of the source. No cut-off for these calls is given here.
How the values were obtained:
[1] = biological target: T1, Adenosine receptor A2b (Homo sapiens) (UniProt P29275); assay: (§1) Agonist activity at human Adenosine A2B receptor expressed in yeast cells coexpressed with chimeric GPA1/Galphas after 16 hrs by beta-galactosidase reporter gene assay; type: cell-based
T1 sequence (whole entry): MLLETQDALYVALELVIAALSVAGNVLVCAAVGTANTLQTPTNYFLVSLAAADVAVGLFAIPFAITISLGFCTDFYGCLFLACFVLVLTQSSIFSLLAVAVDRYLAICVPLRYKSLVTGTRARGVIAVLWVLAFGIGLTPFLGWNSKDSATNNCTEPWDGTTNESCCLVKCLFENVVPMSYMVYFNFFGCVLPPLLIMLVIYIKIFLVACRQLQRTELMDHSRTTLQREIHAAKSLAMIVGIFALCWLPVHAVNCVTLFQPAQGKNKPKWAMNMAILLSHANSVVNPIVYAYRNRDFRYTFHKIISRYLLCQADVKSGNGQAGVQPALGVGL
Method in brief: (§2)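 Yeast (Δfar1, FUS1-lacZ) express A2BR from the GAPDH promoter alongside Gpa1p/Gαs chimera. The OD600 is 0.02 and compound is added in 1% v/v DMSO for 16 h at 30°C. β-Galactosidase is read with ONPG at OD430, normalised as (OD430−OD620)/OD620. Three-parameter logistic fit gives EC50 and Emax. Data are from 5-8 independent experiments.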

[2] = biological target: T2, Adenosine receptor A3 (Homo sapiens) (UniProt P0DMS8); assay: Agonist activity at human Adenosine A3 receptor transfected in CHO-K1 cells assessed as inhibition of forskolin-stimulated cAMP production after 30 mins by multimode microplate reader analysis relative to total forskolin; type: functional, cell-based; design: concentration or dose not given beside the values
T2 sequence (whole entry): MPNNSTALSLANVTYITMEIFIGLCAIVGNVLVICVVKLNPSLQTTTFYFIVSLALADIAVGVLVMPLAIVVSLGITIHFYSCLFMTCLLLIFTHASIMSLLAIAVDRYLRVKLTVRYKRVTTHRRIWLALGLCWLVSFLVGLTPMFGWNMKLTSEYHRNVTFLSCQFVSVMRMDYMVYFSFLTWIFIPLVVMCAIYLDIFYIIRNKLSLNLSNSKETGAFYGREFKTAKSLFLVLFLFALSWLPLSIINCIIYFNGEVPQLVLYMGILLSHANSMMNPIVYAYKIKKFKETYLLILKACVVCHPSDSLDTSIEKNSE
Method in brief: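 CHO-K1 cells are transiently transfected with receptor (2 µg DNA, FuGene 6) and harvested at 48 h. Cells are resuspended in PBS with 0.1% BSA and 25 µM rolipram, at 2500 cells/well. They are co-incubated with 10 µM forskolin and ligand (10 pM to 1 µM) for 30 min at room temperature. cAMP is measured by LANCE kit. Data are expressed as % of the 10 µM forskolin response.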

Adenosine receptor A1 [3] = biological target: T3, Adenosine receptor A1 (Homo sapiens, UniProt P30542); assay: Agonist activity at human Adenosine A1 receptor transfected in CHO-K1 cells assessed as inhibition of forskolin-stimulated cAMP production after 30 mins by multimode microplate reader analysis; type: functional, cell-based
T3 sequence (P30542 whole entry): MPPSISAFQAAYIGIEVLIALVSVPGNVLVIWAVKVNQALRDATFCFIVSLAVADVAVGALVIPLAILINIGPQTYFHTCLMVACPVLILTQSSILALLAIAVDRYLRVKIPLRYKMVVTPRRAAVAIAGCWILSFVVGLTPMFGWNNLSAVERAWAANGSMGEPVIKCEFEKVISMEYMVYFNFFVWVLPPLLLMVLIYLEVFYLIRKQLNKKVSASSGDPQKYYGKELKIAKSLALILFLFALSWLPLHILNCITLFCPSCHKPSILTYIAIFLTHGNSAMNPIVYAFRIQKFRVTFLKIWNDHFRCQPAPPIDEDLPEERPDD

Adenosine receptor A2a [4] = biological target: T4, Adenosine receptor A2a (Homo sapiens, UniProt P29274)
T4 sequence (P29274 whole entry): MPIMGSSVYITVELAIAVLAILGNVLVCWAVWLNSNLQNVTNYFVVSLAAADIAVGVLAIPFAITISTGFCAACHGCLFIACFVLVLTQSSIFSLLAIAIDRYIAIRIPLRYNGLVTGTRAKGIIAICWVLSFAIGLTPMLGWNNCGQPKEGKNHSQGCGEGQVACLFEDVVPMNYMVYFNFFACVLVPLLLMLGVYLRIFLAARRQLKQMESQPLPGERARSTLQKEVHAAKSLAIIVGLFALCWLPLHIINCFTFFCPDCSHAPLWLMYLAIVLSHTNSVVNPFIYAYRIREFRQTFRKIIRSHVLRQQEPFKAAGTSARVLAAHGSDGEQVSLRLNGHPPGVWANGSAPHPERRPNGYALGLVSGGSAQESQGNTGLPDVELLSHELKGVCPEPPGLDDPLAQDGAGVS

[5] = biological target: T2, Adenosine receptor A3 (Homo sapiens); assay: (§3) Agonist activity at human Adenosine A3 receptor transfected in CHO-K1 cells assessed as inhibition of forskolin-stimulated cAMP production after 30 mins by multimode microplate reader analysis; type: functional, cell-based
Method in brief: (§4)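 CHO-K1 cells are transiently transfected with receptor (2 µg DNA, FuGene 6) and harvested at 48 h. They are co-incubated with 10 µM forskolin and ligand (10 pM to 1 µM) for 30 min at room temperature. cAMP is measured by LANCE kit. Data are expressed as % of the 10 µM forskolin response.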

[6] = biological target: T1, Adenosine receptor A2b (Homo sapiens); assay: Agonist activity at human Adenosine A2B receptor expressed in yeast cells coexpressed with chimeric GPA1/Galphas after 16 hrs by beta-galactosidase reporter gene assay relative to NECA; type: cell-based
Method in brief: as §2, with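 “(OD430−OD620)/OD620. […]” for “(OD430−OD620)/OD620.”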

Adenosine receptor A1 [7] = biological target: T3, Adenosine receptor A1; assay: Agonist activity at human Adenosine A1 receptor expressed in yeast cells coexpressed with chimeric GPA1/Galphai1 after 16 hrs by beta galactosidase reporter gene assay; type: cell-based
[8] = biological target: T1, Adenosine receptor A2b (Homo sapiens); assay: Binding affinity to human Adenosine A2B receptor expressed in yeast cells coexpressed with GPA1/Galphas; type: cell-based
Method in brief: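 pKA is derived by non-linear regression of the operational model of agonism applied to 16 h yeast FUS1-lacZ concentration-response data, with A2BR coupled to the GPA1/Gαs chimera.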

[9] = biological target: T5, Adenosine receptor A1 (Homo sapiens) (UniProt P30542)
T5 sequence (whole entry): T3 sequence (P30542 whole entry)

Adenosine receptor A2a [10] = biological target: T4, Adenosine receptor A2a; assay: Agonist activity at human Adenosine A2A receptor expressed in yeast cells coexpressed with chimeric GPA1/Galphas after 16 hrs by beta-galactosidase reporter gene assay; type: cell-based
[11] = biological target: T5, Adenosine receptor A1 (Homo sapiens); remark: listed apart in the source
Adenosine receptor A2b = biological target: T6, Adenosine receptor A2b (Homo sapiens, UniProt P29275); assay: as §1; type: cell-based; method in brief: as §2
T6 sequence (P29275 whole entry): T1 sequence (whole entry)

Adenosine receptor A2a [12] = biological target: T4, Adenosine receptor A2a; remark: listed apart in the source
Adenosine receptor A3 = biological target: T7, Adenosine receptor A3 (Homo sapiens, UniProt P0DMS8); assay: as §3; type: functional, cell-based; method in brief: as §4
T7 sequence (P0DMS8 whole entry): T2 sequence (whole entry)

[13] = biological target: T1, Adenosine receptor A2b (Homo sapiens)
[14] = biological target: T5, Adenosine receptor A1 (Homo sapiens); assay: Agonist activity at human Adenosine A1 receptor expressed in yeast cells coexpressed with chimeric GPA1/Galphai1 at 100 uM after 16 hrs by beta galactosidase reporter gene assay; type: cell-based
Method in brief: (§5)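 Human receptor expressed from GAPDH promoter (p426-GPD) in Δfar1 FUS1-lacZ yeast with Gpa1p(1-467) carrying the 5 C-terminal Gα residues. Cells are grown overnight in SD-URA at 30°C, diluted 1:10 and grown 8 h. They are set to OD600 0.02 and given compound at 1% v/v DMSO for 16 h at 30°C. A2A strain is grown in SD-URA-HIS, with 5 mM 3-amino-triazole in treatment media. Read-out: ONPG, (OD430−OD620)/OD620.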

Adenosine receptor A2a [15] = biological target: T4, Adenosine receptor A2a; assay: Agonist activity at human Adenosine A2A receptor expressed in yeast cells coexpressed with chimeric GPA1/Galphas at 100 uM after 16 hrs by beta-galactosidase reporter gene assay; type: cell-based; method in brief: as §5
[16] = biological target: T1, Adenosine receptor A2b (Homo sapiens); assay: Agonist activity at human Adenosine A2B receptor expressed in yeast cells coexpressed with chimeric GPA1/Galphas at 100 µM after 16 hrs by beta-galactosidase reporter gene assay; type: cell-based
Method in brief: as §2, with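 “(OD430−OD620)/OD620. […]” for “(OD430−OD620)/OD620.”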

Row | Compound | pEC50 [1] | Activity [2] | IC50 (Adenosine receptor A1 [3]) | pKA (Adenosine receptor A2a [4]) | pIC50 [5] | Emax [6] | EC50 (Adenosine receptor A1 [7]) | pKA [8] | log(activity) [9] | pEC50 (Adenosine receptor A2a [10]) | pKA [11] | EC50 (Adenosine receptor A2b) | log(activity) (Adenosine receptor A2a [12]) | IC50 (Adenosine receptor A3) | log(activity) [13] | EC50 (Adenosine receptor A2a [10]) | Activity [14] | Activity (Adenosine receptor A2a [15]) | Activity [16]
1 | OC[C@H]1O[C@@H](n2cnc3c(NC45CC6CC(CC(C6)C4)C5)ncnc32)[C@H](O)[C@@H]1O | inactive | inactive | 19.1 nM | inactive | inactive | inactive | 15800 nM | inactive | 1.8 | inactive | 3 |  |  |  |  |  |  |  | 
2 | Nc1ncnc2c1ncn2[C@@H]1O[C@H](CO)[C@@H](O)[C@H]1O |  |  |  |  |  | 70.4% |  | 3.8 |  |  |  |  |  |  |  |  |  |  | 
3 | CCNC(=O)[C@H]1O[C@@H](n2cnc3c(N[C@@H]4CCC[C@H]4O)ncnc32)[C@H](O)[C@@H]1O |  | -37.9% | 6.17 nM | 4.6 |  | 49.2% | 316 nM | 4.2 | 1.6 |  | 4.8 | 331000 nM | 0.3 | 2.29 nM | -0.2 | 5750 nM |  |  | 
4 | CCNC(=O)[C@H]1O[C@@H](n2cnc3c(NC4C5CC6CC(C5)CC4C6)ncnc32)[C@H](O)[C@@H]1O (stereo not given in full) | inactive | inactive | 0.398 nM | inactive | inactive | inactive | 15800 nM | inactive | 2.4 | inactive | 2.4 |  |  |  |  |  |  |  | 
5 | CCNC(=O)[C@H]1O[C@@H](n2cnc3c(N4[C@@H]5CCC[C@H]4C[C@H](N(C)C)C5)ncnc32)[C@H](O)[C@@H]1O |  |  |  | inactive |  |  |  | inactive |  |  | inactive |  |  |  |  |  | inactive | inactive | inactive
6 | CCNC(=O)[C@H]1O[C@@H](n2cnc3c(N)ncnc32)[C@H](O)[C@@H]1O |  | -44.1% |  |  |  |  |  | 4.2 |  |  | 4.4 |  |  |  |  |  |  |  | 
7 | CCNC(=O)[C@H]1O[C@@H](n2cnc3c(N4[C@@H]5CCC[C@H]4C[C@H](N)C5)ncnc32)[C@H](O)[C@@H]1O |  |  |  | inactive |  |  |  | inactive |  |  | inactive |  |  |  |  |  | inactive | inactive | inactive
8 | OC[C@H]1O[C@@H](n2cnc3c(N[C@@H]4CCC[C@H]4O)ncnc32)[C@H](O)[C@@H]1O | inactive | -35.1% | 4.37 nM | inactive |  | inactive | 631 nM | inactive | 0.7 | inactive | 5.5 |  |  | 27.5 nM |  |  |  |  | 
9 | OC[C@H]1O[C@@H](n2cnc3c(N[C@@H]4CCC[C@H]4OCc4ccccc4)ncnc32)[C@H](O)[C@@H]1O |  | inactive |  | inactive |  | inactive |  | inactive |  |  | 4.9 |  |  |  |  |  |  |  | 
10 | CCNC(=O)[C@H]1O[C@@H](n2cnc3c(N)nc(NCCc4ccc(CCC(=O)O)cc4)nc32)[C@H](O)[C@@H]1O |  |  |  |  |  | 59.1% |  | 3.4 |  |  | 2.1 |  |  |  |  |  |  |  | 
11 | CN1[C@@H]2CCC[C@H]1C[C@@H](Nc1ncnc3c1ncn3[C@@H]1O[C@H](CO)[C@@H](O)[C@H]1O)C2 |  |  |  | inactive |  |  |  | inactive |  |  | inactive |  |  |  |  |  |  | inactive | inactive
12 | O[C@@H]1[C@H](O)[C@@H](CSc2ccccc2F)O[C@H]1n1cnc2c(NC34CC5CC(CC(C5)C3)C4)ncnc21 |  |  |  |  |  |  |  | inactive |  |  | inactive |  |  |  |  |  | inactive |  | inactive
13 | CCNC(=O)[C@H]1O[C@@H](n2cnc3c(NC45CC6CC(CC(C6)C4)C5)ncnc32)[C@H](O)[C@@H]1O | inactive | inactive | 2.88 nM | inactive | inactive | inactive | 3980 nM | inactive | 1.2 | inactive | 4.2 |  |  |  |  |  |  |  | 
14 | OC[C@H]1O[C@@H](n2cnc3c(NC4CCCC4)nc(Cl)nc32)[C@H](O)[C@@H]1O |  | -46.6% |  | 4.7 |  | 30.6% |  | 4.4 | 0.6 |  |  |  | -0.1 |  | 3.5 |  |  |  | 
15 | CCNC(=O)[C@H]1O[C@@H](n2cnc3c(NC45CC6CC(CC(O)(C6)C4)C5)ncnc32)[C@H](O)[C@@H]1O | inactive | -32.7% | 37.2 nM | inactive |  | inactive | 100000 nM | inactive | 1 | inactive | 3.5 |  |  | 79.4 nM |  |  |  |  | 
16 | CCNC(=O)[C@H]1O[C@@H](n2cnc3c(N[C@H]4C[C@H]5CCC[C@@H](C4)N5C)ncnc32)[C@H](O)[C@@H]1O |  |  |  | inactive |  |  |  | inactive |  |  | inactive |  |  |  |  |  |  | inactive | inactive
17 | CN1[C@@H]2CCC[C@H]1C[C@@H](Nc1ncnc3c1ncn3[C@@H]1O[C@H](CSc3ccccc3F)[C@@H](O)[C@H]1O)C2 |  |  |  | inactive |  |  |  | inactive |  |  | inactive |  |  |  |  |  | inactive | inactive | inactive
